Results as given in ChEMBL document CHEMBL1671674, “Induction of multidrug resistance mechanism in Escherichia coli biofilms by interplay between tetracycline and ampicillin resistance genes” (2009).
≈ marks a conversion by molar mass, not a printed value. Calls of active or inactive are those of the source. No cut-off for these calls is given here.

Assays:
Escherichia coli [1] = assay: Antibacterial activity against Escherichia coli MG1655 harboring plasmid pBR322 carrying blaTEM-1 and tetA(C) genes grown as planktonic cells after 24 hrs by agar dilution method; conditions: K-12 substr. MG1655, 24 h
Escherichia coli [2] = assay: Antibacterial activity against Escherichia coli MG1655 grown as biofilms harboring plasmid pBR322 carrying blaTEM-1 and tetA(C) genes after 24 hrs by agar dilution method; type: functional
Summary of the method: (§1)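 Biofilm MIC: cultures diluted to OD600 0.1 in LB, grown in PVC 96-well plates 24 h at 37°C without shaking; antibiotic added directly without washing as 10-fold dilutions, then 24 h more.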

Escherichia coli [3] = assay: Antibacterial activity against Escherichia coli MG1655 grown as biofilms harboring plasmid pBR322 carrying blaTEM-1 and tetA(C) genes assessed as reduction in bacterial biofilms formation; type: functional; conditions: K-12 substr. MG1655
Summary of the method: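 Biofilms grown in LB on PVC 96-well plates (inoculum OD600 0.1, 24 h, 37°C, static), then antibiotic added as 10-fold dilutions for 24 h. Eight replicates per condition, four independent experiments.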

Escherichia coli [4] = assay: Antibacterial activity against Escherichia coli MG1655 harboring grown as biofilms plasmid pBR322 carrying blaTEM-1 and tetA(C) genes assessed as decrease in bacterial biofilms formation at 5 ug/ml by GFP assay; type: functional; conditions: K-12 substr. MG1655
Escherichia coli [5] = assay: Antibacterial activity against Escherichia coli MG1655 grown as biofilms assessed as inhibition of bacterial biofilms formation at 5 to 500 ug/ml; type: functional; conditions: K-12 substr. MG1655
Summary of the method: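 MG1655 biofilms grown in LB in PVC 96-well plates from early-stationary cultures diluted to OD600 0.1, static 24 h at 37°C. Antibiotic added unwashed as 10-fold dilutions (0.0000005–500 μg/ml) for another 24 h.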

Escherichia coli [6] = assay: Antibacterial activity against Escherichia coli OCL62 grown as biofilms harboring plasmid pBR322 carrying blaTEM-1 and tetA(C) genes after 24 hrs by crystal violet staining method; conditions: OCL62, 24 h
Escherichia coli [7] = assay: Antibacterial activity against Escherichia coli OCL62 grown as biofilms after 24 hrs by agar dilution method; type: functional; conditions: OCL62, 24 h; summary of the method: as §1
Escherichia coli [8] = assay: Antibacterial activity against Escherichia coli OCL62 harboring plasmid pBR322 carrying blaTEM-1 and tetA(C) genes grown as planktonic cells after 24 hrs by broth microdilution method; conditions: OCL62, 24 h
Escherichia coli [9] = assay: Antibacterial activity against Escherichia coli MG1655 grown as biofilms after 24 hrs by agar dilution method; type: functional; conditions: K-12 substr. MG1655, 24 h; summary of the method: as §1
Escherichia coli [10] = assay: Antibacterial activity against Escherichia coli MG1655 grown as planktonic cells after 24 hrs by agar dilution method; type: functional; conditions: K-12 substr. MG1655, 24 h
Escherichia coli [11] = assay: Antibacterial activity against Escherichia coli MG1655 grown as planktonic cells harboring plasmid pBR322 carrying blaTEM-1 and tetA(C) genes assessed as reduction in bacterial biofilms formation; type: functional; conditions: K-12 substr. MG1655
Escherichia coli [12] = assay: Antibacterial activity against Escherichia coli OCL62 grown as planktonic cells after 24 hrs by agar dilution method; type: functional; conditions: OCL62, 24 h

For `CC1(C)S[C@@H]2[C@H](NC(=O)Cc3ccccc3)C(=O)N2[C@H]1C(=O)O` [PENICILLIN G], the MIC (Escherichia coli [1]) was 5 µg/mL (≈ 15 µM) and the MIC (Escherichia coli [2]; K-12 substr. MG1655, 24 h) was 0.5 µg/mL (≈ 1.5 µM).
With GENTAMICIN the MIC (Escherichia coli [2]; K-12 substr. MG1655) was 0.005 µg/mL.
In the case of `CC1(C)S[C@@H]2[C@H](NC(=O)[C@H](N)c3ccccc3)C(=O)N2[C@H]1C(=O)O` [AMPICILLIN], the inhibition (Escherichia coli [3]) was “Active”, the MIC (Escherichia coli [1]) was 500 µg/mL (≈ 1430 µM) and the inhibition (Escherichia coli [4]) was “Active”. For the same compound, the MIC (Escherichia coli [2]; K-12 substr. MG1655, 24 h) was 5 µg/mL (≈ 14.3 µM), the Activity (Escherichia coli [5]) was “Active” and the MIC (Escherichia coli [6]) was 50 µg/mL (≈ 143 µM). For the same compound, the MIC (Escherichia coli [7]) was 5 µg/mL (≈ 14.3 µM), the MIC (Escherichia coli [8]) was 5 µg/mL (≈ 14.3 µM) and the MIC (Escherichia coli [9]) was 5 µg/mL (≈ 14.3 µM). The MIC (Escherichia coli [10]) was 0.5 µg/mL (≈ 1.43 µM), the inhibition (Escherichia coli [11]) was “inactive” and the MIC (Escherichia coli [12]) was 5 µg/mL (≈ 14.3 µM).
With `CC[C@H]1OC(=O)[C@H](C)[C@@H](O[C@H]2C[C@@](C)(OC)[C@@H](O)[C@H](C)O2)[C@H](C)[C@@H](O[C@@H]2O[C@H](C)C[C@H](N(C)C)[C@H]2O)[C@](C)(O)C[C@@H](C)C(=O)[C@H](C)[C@@H](O)[C@]1(C)O` [ERYTHROMYCIN] the MIC (Escherichia coli [1]) was 0.5 µg/mL (≈ 0.681 µM) and the MIC (Escherichia coli [2]; K-12 substr. MG1655, 24 h) was 5 µg/mL (≈ 6.81 µM).
`CN(C)[C@@H]1C(O)=C(C(N)=O)C(=O)[C@@]2(O)C(O)=C3C(=O)c4c(O)cccc4[C@@](C)(O)[C@H]3C[C@@H]12` [TETRACYCLINE] was tested, and the MIC (Escherichia coli [1]) was 500 µg/mL (≈ 1130 µM), the inhibition (Escherichia coli [4]) was “Active” and the MIC (Escherichia coli [2]; K-12 substr. MG1655, 24 h) was > 500 µg/mL. For the same compound, the Activity (Escherichia coli [5]) was “Active”, the MIC (Escherichia coli [9]) was 500 µg/mL (≈ 1130 µM) and the MIC (Escherichia coli [10]) was 0.5 µg/mL (≈ 1.13 µM).
`NC[C@H]1O[C@H](O[C@H]2[C@H](O)[C@@H](O[C@H]3O[C@H](CO)[C@@H](O)[C@H](N)[C@H]3O)[C@H](N)C[C@@H]2N)[C@H](O)[C@@H](O)[C@@H]1O` [KANAMYCIN] showed an MIC (Escherichia coli [2]; K-12 substr. MG1655, 24 h) of 0.5 µg/mL (≈ 1.03 µM).
`O=C(N[C@H](CO)[C@H](O)c1ccc([N+](=O)[O-])cc1)C(Cl)Cl` [CHLORAMPHENICOL] showed an MIC (Escherichia coli [1]) of 0.5 µg/mL (≈ 1.55 µM) and an MIC (Escherichia coli [2]; K-12 substr. MG1655, 24 h) of 5 µg/mL (≈ 15.5 µM).
